# This is a sample that favours compounds with a hit; in the whole collection about 2.9% have one here.
# Arrestin-AP2 inh: blocks beta-arrestin peptide binding to AP2 adaptin; FITC-arrestin peptide / GST-AP2 beads, flow cytometry; AP2 beta2 appendage carries R879A mutation; inhibition, % at 10 µM; hit rate 0.31% among 340,000;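 active means inhibition above a set limit, near 3 SD of compounds lacking own fluorescence, cut at about 54% in these data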;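 further: plate controls were DMSO wells for no effect and 5 µM unlabelled arrestin peptide for full effect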
#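 test system = AP2 appendage R879A on GSH beads | buffer or medium = PBS plus Tween 20 (0.05%) and BSA (0.1%) | incubation = 12 min plus 1 h, RT | detection = bead flow cytometry, FITC channel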
# ADAM17 inh: inhibitors of human ADAM17; hit rate 0.83% among 370,000; recombinant ADAM17, EDANS/DABCYL FRET peptide cleavage; inhibition, % at 6.95 µM; P78536;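 active means inhibition above the mean of compounds lying between control limits plus 3 SD, set per campaign, cut at about 8.5% in these data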;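 further: 0% = DMSO-only wells as the low control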
# FAS-TE inh: inhibitors of human fatty acid synthase thioesterase domain. inhibition, % at 15 µM. P49327. AID 602261. recombinant FAS-TE, OMFH fluorogenic substrate, fluorescence endpoint. hit rate 0.67% among 360,000;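 active means compounds whose normalised, plate-corrected inhibition of enzyme fluorescence in the single-dose primary screen is 50% or more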;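 further: 0% = DMSO with enzyme and 100% = substrate without enzyme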
# CaV13 ICDI inh: Disruptors of the CACNA1D IQ motif to Ca2+-dependent inactivation inhibitor domain association, primary screening, Förster resonance energy transfer in intact living …; HEK cells, CFP/YFP FRET ICDI-IQ, plate reader, 10 min; percent FRET-ratio fall versus neutral wells; AID 743397; hit rate 0.098% among 340,000; inhibition, % at 12.3 µM;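 active means mean replicate inhibition of at least 30% and at least 1% of replicates passing that level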;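 further: 0% = median of the neutral control wells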
# NRP1-CendR mod: modulators of CendR peptide binding to human neuropilin-1; O14786; inhibition, % at 25 µM; hit rate 0.85% among 360,000; AID 602438; FAM-RPARPAR peptide binding to NRP-1, fluorescence polarization;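 active means inhibition or corrected inhibition above about 18%, plus a signal ratio from 0.5 to 1.5, limit read from the data, passing the limit was not always enough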
# ADAM10 inh: inhibitors of human ADAM10. O14672. recombinant ADAM10, EDANS/DABCYL FRET peptide cleavage, 3 h. inhibition, % at 7 µM. hit rate 0.62% among 370,000. AID 720582;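 active means inhibition above a per-campaign cutoff equal to the mean of compounds falling between control-based bounds plus 3 SD, cut at about 20% in these data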;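 further: 0% = DMSO wells while the 100% control is not disclosed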
# Target sequence (O14672 214-748 limits assumed): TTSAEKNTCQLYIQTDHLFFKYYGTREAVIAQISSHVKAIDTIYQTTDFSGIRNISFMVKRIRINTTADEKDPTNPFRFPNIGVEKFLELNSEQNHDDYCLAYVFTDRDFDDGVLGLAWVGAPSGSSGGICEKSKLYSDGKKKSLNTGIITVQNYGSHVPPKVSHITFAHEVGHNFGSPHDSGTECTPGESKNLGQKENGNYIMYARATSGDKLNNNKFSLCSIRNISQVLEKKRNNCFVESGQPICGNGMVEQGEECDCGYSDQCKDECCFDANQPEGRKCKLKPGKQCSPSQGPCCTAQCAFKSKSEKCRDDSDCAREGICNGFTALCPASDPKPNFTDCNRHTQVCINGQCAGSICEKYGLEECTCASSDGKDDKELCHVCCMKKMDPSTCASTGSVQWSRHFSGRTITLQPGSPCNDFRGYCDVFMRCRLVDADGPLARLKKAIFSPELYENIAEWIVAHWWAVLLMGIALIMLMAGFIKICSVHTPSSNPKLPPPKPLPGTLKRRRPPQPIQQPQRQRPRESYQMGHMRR
# Numbers without * were called inactive; i = inactive; . = no result given.
SMILES,Arrestin-AP2 inh,ADAM17 inh,FAS-TE inh,CaV13 ICDI inh,NRP1-CendR mod,ADAM10 inh
COc1cccc2c(=O)c3cccc(N)c3[nH]c12,3.0,-72.0,-6.9,-2.2,32.8*,-286.4
CCOCCCNC(=O)C(NC(=O)CNC(C)=O)c1ccc(Cl)cc1 (stereo not given),-8.3,0.4,-3.3,1.3,24.1*,-1.0
COc1ccccc1-n1c(SCC(=O)NC2CCS(=O)(=O)C2)nc2cc([N+](=O)[O-])ccc21 (stereo not given),-2.7,0.6,10.5,-2.6,5.6,9.7
C=C1CCN([C@@H](Cc2ccccc2)C(=O)Nc2ccc(OC)cc2)S(=O)(=O)c2ccccc21,0.6,3.9,35.8,-4.5,27.1*,14.3
CCc1onc(C)c1C(=O)Nc1cc(C)ccc1OC,-0.5,-1.4,2.2,-5.7,33.9*,8.8
COC(=O)CCCC1=CC2=CC(=O)C(C)(OC(=O)c3cccs3)C(=O)C2=CN1CCCCO (stereo not given),9.2,0.6,-14.0,-7.0,40.0*,-6.1
CCOC(=O)c1sc(-c2ccc(OC)cc2)cc1N,4.2,-33.9,6.9,.,26.3*,-116.4
C(#Cc1ccccc1)C[N+]1(CC#Cc2ccccc2)CCCC1,-4.6,0.4,-2.5,-2.6,7.3,1.4
COC(=O)CCC(=O)OC1(C)C(=O)C=C2C=C(C3CC3)N(CCc3ccccn3)C=C2C1=O (stereo not given),4.4,-6.4,-12.6,-3.5,29.7*,-23.2
Cc1ccc(NC(=O)c2ccccc2[N+](=O)[O-])nc1,-8.4,-4.0,-3.8,-3.5,29.8*,-5.3
CCOc1ccc(/C=C2\CCC(C3CCCC3)C2=O)cc1 (stereo not given),0.9,-5.5,2.5,-10.6,5.1,1.6
COc1ccc(-n2c(COc3ccc(C)cc3)nnc2SCC(=O)Nc2ccc(S(=O)(=O)Nc3cc(C)nc(C)n3)cc2)cc1,.,0.2,.,.,.,4.8
O=S(=O)(Nc1ccc2ccccc2c1)c1ccccc1,5.7,-1.1,3.6,-5.5,8.9,1.1
CN1CCN(C2=C(Cl)C(=O)C(c3cnc(N4CCCCC4)s3)=C(Cl)C2=O)CC1,107.0*,.,59.8*,.,8.6,.
Oc1ccc2[nH]cc(CCc3ccccc3)c2c1-c1ccccc1,.,3.3,.,.,.,3.1
CCCCOc1ccc(/C=c2\sc3ncnn3c2=O)cc1,6.7,-2.5,-8.8,-5.2,20.3*,-3.5
O=C(CN1C(=O)C(=O)N(CCC2=CCCCC2)C1=O)Nc1ccc(F)cc1F,-4.5,-3.0,4.4,-6.0,2.0,-13.9
Oc1ccccc1C1=NC(c2ccccc2)NC(c2ccccc2)C1 (stereo not given),.,-2.5,15.2,-8.1,1.2,-22.8
Cc1c(N=C2C=CC(=O)c3ccccc32)c(=O)n(-c2ccccc2)n1C,26.3,-0.2,-9.0,-0.6,37.7*,-2.3
CCOC(=O)N1C(=O)C[C@](Sc2ccc(OC)cc2)(C(=O)N(C)C)[C@H]1c1ccc(OC)cc1,.,-2.2,.,.,.,-9.8
CC(C)(C)N1Cc2nnn(CC3CCCCC3)c2-c2cc(F)ccc2S1(=O)=O,.,-3.4,.,.,.,-1.9
C=CC[C@@H](CC(=O)N(CCO)Cc1ccccc1)C(=O)N[C@@H](COC(=O)[C@@H](CC=C)Cc1ccc(F)cc1)Cc1ccccc1,-4.2,12.8*,18.9,-8.3,7.2,23.1*
Cc1csc(NC(=O)c2cc(-c3ccccc3)nc3ccccc23)n1,11.1,7.2,23.5,-4.2,35.0*,18.7
O=C(CN1C(=O)c2ccccc2C1=O)N1CCN(C2c3ccccc3-c3ccccc32)CC1,1.5,3.4,56.5*,-3.2,0.9,3.0
Cc1cc(SCC(=O)c2cc(C)n(C)c2C)nc2ccccc12,4.0,4.5,-1.0,-2.4,42.4*,0.3
SMILES,Arrestin-AP2 inh,ADAM17 inh,FAS-TE inh,CaV13 ICDI inh,NRP1-CendR mod,ADAM10 inh
C=CCN1C=C2C(=O)C(C)(OC(=O)CCC(=O)OC)C(=O)C=C2C=C1C1CC1 (stereo not given),-2.7,-3.8,-8.5,-6.8,37.9*,-17.9
O=C(Cc1cccs1)N1CCN(S(=O)(=O)c2ccc(Cl)c(C(F)(F)F)c2)CC1,-1.0,-9.0,13.8,-5.5,-3.0,-7.7
O=C(CCCn1cnc([N+](=O)[O-])n1)Nc1cccc(Cl)c1Cl,10.1,0.1,10.0,-1.1,31.3*,5.3
CCOC(=O)c1cnc2c(ccc3ccccc32)c1NCCO,-2.1,-35.6,1.7,.,-12.6,-131.6
COCCCn1c(SCC(=O)NC2CCS(=O)(=O)C2)nnc1-c1ccc(Cl)cc1 (stereo not given),-13.5,-4.4,-2.6,-14.4,22.7*,-13.0
COc1ccc(CC(=O)Nc2nc(-c3cc(OC)ccc3OC)cs2)cc1,2.2,5.5,25.1,-1.1,-17.6,14.1
COc1ccccc1NC(=O)c1sc2nc(N3CCOCC3)c3c(c2c1N)CCCC3,2.0,-12.6,16.7,-5.0,14.4,-26.5
Nc1nc(-c2ccc(Br)s2)c(Br)s1,4.0,1.4,16.1,-4.9,29.7*,9.6
C/C(=N/NC(=O)Cc1cccs1)c1cccc([N+](=O)[O-])c1,.,-0.8,.,.,.,-2.1
CCC1(C)Nc2ccccc2C(=O)N1O (stereo not given),24.4,-91.2,-6.0,.,25.9*,-299.9
CC12CCC(=O)N1C(C(=O)NCCc1ccccc1)CS2 (stereo not given),-2.3,-1.9,-4.3,-8.9,25.2*,1.2
CC(C)(C)OC(=O)NCc1ccc(NC(=O)c2nc[nH]c2C(=O)N[C@@H](Cc2ccccc2)C(=O)OCc2ccccc2)cc1,-0.7,3.4,32.3,-5.2,-7.8,14.4
CCCCNC(=O)[C@@H]1CCCN1S(=O)(=O)c1cccc2cccnc12,-3.5,-1.9,-10.2,-11.7,33.0*,-7.6
O=C(NNC(=O)c1cc(S(=O)(=O)N2CCOCC2)c(Cl)cc1Cl)c1ccccc1F,-6.5,1.1,-8.4,-5.4,17.2*,-21.0
COc1cccc(CNc2nc(NC(C)C)nc3ccsc23)c1,.,-2.6,-1.9,-6.1,-2.2,-23.1
Cc1ccc(CSc2nnc(-c3ccc(NS(=O)(=O)c4ccccc4)cc3)o2)cc1,-6.0,8.6,19.4,-4.8,-3.9,18.1
CCOc1ccc(NC(=O)C2CCC(N3C(=O)C4CC=CCC4C3=O)CC2)cc1 (stereo not given),3.9,-5.2,-2.2,.,28.9*,2.8
COc1ccncc1-c1csc(C(O)c2ccccc2)n1 (stereo not given),.,-2.9,-5.6,-6.5,23.2*,1.3
O=C(COc1ccc(Br)cc1CO)Nc1ccc(S(=O)(=O)N2CCCC2)cc1,6.0,2.0,13.2,-2.3,-7.8,1.1
